# From ChEMBL document CHEMBL4261586, “Conjugation of a 5-nitrofuran-2-oyl moiety to aminoalkylimidazoles produces non-toxic nitrofurans that are efficacious in vitro and in vivo against multidrug-resistant Mycobacterium tuberculosis” (Eur J Med Chem, 2018)
# Assays:
# Type in all cases: functional
# [1] = test system: Mycobacterium tuberculosis; assay: Antimycobacterial activity against multidrug-resistant Mycobacterium tuberculosis 2712 harboring rpoB S531L/katG I335V/ahpC T10 mutation after 7 days by resazurin microtitre plate assay
# Summary of the method: (§1)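 REMA in Middlebrook 7H9 with OADC. Three-week culture vortexed with glass beads, adjusted to 1.0 McFarland (about 3×10⁸ bacteria/mL) and diluted 20-fold. Final concentrations 1.6–200 via 2-fold dilutions; growth control plus 1% ([…] diluted) control. 7 days at 35 °C, then 0.01% resazurin for 18 h; fluorescence ex 520/em 590 nm. MIC taken where fluorescence plateaued or matched the 1% control (t-test).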
# [2] = test system: Mycobacterium tuberculosis; assay: Antimycobacterial activity against multidrug-resistant Mycobacterium tuberculosis 5023 harboring rpoB S531L/katG S315T mutation mutation after 7 days by resazurin microtitre plate assay; summary of the method: as §1
# [3] = test system: Mycobacterium tuberculosis; assay: Antimycobacterial activity against multidrug-resistant Mycobacterium tuberculosis 7106 harboring rpoB S531L/katG S315T mutation after 7 days by resazurin microtitre plate assay; summary of the method: as §1
# [4] = test system: Mycobacterium tuberculosis; assay: (§2) Antitubercular activity against multidrug-resistant Mycobacterium tuberculosis 2712 infected in C57BL/6 mouse assessed as lung mass index at 28 mg/kg, po administered via gavage over 42 days (excluding weekends) cotreated with prothionamide, levofloxacin and p-aminosalicylic acid (reference value: 1.81 +/- 0.12)
# [5] = test system: Mycobacterium tuberculosis; assay: as §2, with “tubercular foci” for “lung mass”, “3.46” for “1.81”, “0.09)” for “0.12)”
# [6] = test system: Mycobacterium tuberculosis; assay: Antitubercular activity against multidrug-resistant Mycobacterium tuberculosis 2712 infected in C57BL/6 mouse assessed as colony forming units per lung mass units at 28 mg/kg, po administered via gavage over 42 days (excluding weekends) cotreated with prothionamide, levofloxacin and p-aminosalicylic acid (reference value: 85.7 +/- 5.3 x 10^3)
Compound,MIC [1],MIC [2],MIC [3],Activity_index [4],Activity_index [5],Activity [6]
Cc1cnc(C)n1C1CCN(C(=O)c2ccc([N+](=O)[O-])o2)C1 (stereo not drawn),25 µg/mL,25 µg/mL,12.5 µg/mL,–,–,–
Cc1cnc(-c2ccccc2)n1CC1CCN(C(=O)c2ccc([N+](=O)[O-])o2)C1 (stereo not drawn),3.1 µg/mL,6.2 µg/mL,6.2 µg/mL,–,–,–
CCCn1c(C)cnc1C1CN(C(=O)c2ccc([N+](=O)[O-])o2)C1,0.8 µg/mL,3.1 µg/mL,3.1 µg/mL,1.15,2.54,10.6 ×10³ CFU
Cc1cnc(CCNC(=O)c2ccc([N+](=O)[O-])o2)n1C1CCC1,12.5 µg/mL,12.5 µg/mL,12.5 µg/mL,–,–,–
Cc1cnc(CC2CCN(C(=O)c3ccc([N+](=O)[O-])o3)C2)n1CC1CC1 (stereo not drawn),1.6 µg/mL,6.2 µg/mL,12.5 µg/mL,–,–,–
